From ChEMBL document CHEMBL4152207, “Discovery of potent and selective BRD4 inhibitors capable of blocking TLR3-induced acute airway inflammation” (Eur J Med Chem, 2018)
Active and inactive are the calls of the source. No cut-off for these calls is given here.

Key:
[1] = biological target: Histamine H2 receptor (Homo sapiens) (UniProt P25021); test: Displacement of [125I]APT from human recombinant histamine H2 receptor at 10 uM after 120 mins by scintillation counting analysis relative to control
[2] = biological target: Alpha-1A adrenergic receptor (Homo sapiens) (UniProt P35348); test: Displacement of [3H]prazosin from human recombinant adrenergic alpha1A receptor at 10 uM after 120 mins by scintillation counting analysis relative to control
[3] = biological target: Cannabinoid receptor 1 (Homo sapiens) (UniProt P21554); test: Displacement of [3H]CP 55940 from human recombinant CB1 receptor at 10 uM after 120 mins by scintillation counting analysis relative to control
[4] = biological target: Beta-1 adrenergic receptor (Homo sapiens) (UniProt P08588); test: Displacement of [3H](-)CGP 12177 from human beta1 adrenoceptor at 10 uM after 60 mins by scintillation counting analysis relative to control
[5] = biological target: 5-hydroxytryptamine receptor 1B (Homo sapiens) (UniProt P28222); test: Displacement of [125I]-CYP from human 5-HT1B receptor at 10 uM after 120 mins by scintillation counting analysis relative to control
[6] = biological target: 3',5'-cyclic-AMP phosphodiesterase 4D (Homo sapiens) (UniProt Q08499); test: Displacement of [3H]cAMP from human recombinant PDE4D2 at 10 uM after 20 mins by scintillation counting analysis relative to control
[7] = biological target: Sodium-dependent serotonin transporter (Homo sapiens) (UniProt P31645); test: Binding affinity to human serotonin transporter at 10 uM by antagonist radioligand assay relative to control; design: scale not given: the % may be the effect or the level left
[8] = biological target: Adenosine receptor A2a (Homo sapiens) (UniProt P29274); test: Displacement of [3H]-CGS 21680 from human recombinant adenosine A2A receptor at 10 uM after 120 mins by scintillation counting analysis relative to control
[9] = biological target: Inhibitor of nuclear factor kappa-B kinase subunit epsilon (Homo sapiens) (UniProt Q14164); test: Inhibition of human recombinant IKKepsilon using Ulight-FLGFTYVAP as substrate after 90 mins relative to control; design: scale not given: the % may be the effect or the level left
[10] = biological target: 5-hydroxytryptamine receptor 1A (Homo sapiens) (UniProt P08908); test: Displacement of [3H]8-OH-DPAT from recombinant human 5-HT1A receptor at 10 uM after 60 mins by scintillation counting analysis relative to control
Mus musculus [11] = test: Toxicity in mouse assessed as effect on body weight at 1 to 50 mg/kg, ip dosed daily for 1 month; format: organism-based; details: in vivo
[12] = biological target: Neuronal acetylcholine receptor; alpha4/beta2 (Homo sapiens) (UniProt P17787+P43681); test: Binding affinity to neuronal alpha4beta2 (unknown origin) at 10 uM by antgonist radioligand assay relative to control; format: protein-complex assay
[13] = AUC (0 to t) in rat at 20 mg/kg, po; format: ADME, organism-based; details: in vivo
[14] = Total clearance in rat at 10 mg/kg, iv; format: ADME, organism-based; details: in vivo
[15] = biological target: Cholecystokinin receptor type A (Homo sapiens) (UniProt P32238); test: Displacement of [125I]CCK-8s from human recombinant CCK1 receptor at 10 uM after 60 mins by scintillation counting analysis relative to control
Mus musculus [16] = test: Renal toxicity in mouse assessed as effect on BUN level at 1 to 50 mg/kg, ip dosed daily for 1 month; format: organism-based; details: in vivo
[17] = biological target: Delta-type opioid receptor (Homo sapiens) (UniProt P41143); test: Displacement of [3H]DADLE from human recombinant delta opioid receptor after 60 mins by scintillation counting analysis relative to control
hERG (KCNH2) = hERG (KCNH2) (Homo sapiens, UniProt Q12809); test: Displacement of [3H]Dofetilide from human ERG at 10 uM after 60 mins by scintillation counting analysis relative to control; details: probe [3H]Dofetilide, read-out: Activity
Mus musculus [18] = test: Hepatotoxicity in mouse assessed as effect on ALT level at 1 to 50 mg/kg, ip dosed daily for 1 month; format: toxicity, organism-based; details: in vivo
Procedure, shortened: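 Groups of n = 5 mice were dosed daily at 1-50 mg/kg for one month. Liver function markers (albumin, globulin, ALK, ALT) were measured alongside body weight, blood counts and renal markers.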

[19] = biological target: D(2) dopamine receptor (Homo sapiens) (UniProt P14416); test: Displacement of [3H]7-OH-DPAT from human recombinant dopamine D2S receptor at 10 uM after 60 mins by scintillation counting analysis relative to control
Mus musculus [20] = test: Renal toxicity in mouse at 1 to 50 mg/kg, ip dosed daily for 1 month by histological analysis; format: organism-based; details: in vivo
[21] = biological target: Glucocorticoid receptor (Homo sapiens) (UniProt P04150); test: Displacement of [3H]dexamethasone from human GR at 10 uM after 360 mins by scintillation counting analysis relative to control
[22] = biological target: Kappa-type opioid receptor (Homo sapiens) (UniProt P41145); test: Displacement of [3H]U69593 from human kappa opioid receptor at 10 uM after 60 mins by scintillation counting analysis relative to control
Mus musculus [23] = test: Anti-inflammatory activity in poly(I:C)-induced airway inflammation C57BL/6 mouse model assessed as reduction in total cells in bronchoalveolar lavage fluid at 10 mg/kg, ip administered 1 day prior to poly(I:C) stimulation and redosed on day 2 followed by poly(I:C) stimulation by trypan blue staining-based hemocytometric analysis; format: functional, organism-based
[24] = biological target: Muscarinic acetylcholine receptor M3 (Homo sapiens) (UniProt P20309); test: Displacement of [3H]4-DAMP from human recombinant M3 receptor at 10 uM after 60 mins by scintillation counting analysis relative to control
[25] = biological target: Muscarinic acetylcholine receptor M2 (Homo sapiens) (UniProt P08172); test: Displacement of [3H]AF-DX 384 from human recombinant M2 receptor at 10 uM after 60 mins by scintillation counting analysis relative to control
[26] = biological target: Alpha-2A adrenergic receptor (Homo sapiens) (UniProt P08913); test: Binding affinity to adrenergic alpha2A receptor (unknown origin) at 10 uM by agonist radioligand assay relative to control
Mus musculus [27] = test: Anti-inflammatory activity in poly(I:C)-induced airway inflammation C57BL/6 mouse model assessed as reduction in neutrophils recruitment into bronchoalveolar lavage fluid at 10 mg/kg, ip administered 1 day prior to poly(I:C) stimulation and redosed on day 2 followed by poly(I:C) stimulation by trypan blue staining-based hemocytometric analysis; format: functional, organism-based
[28] = AUC (0 to t) in rat at 10 mg/kg, iv; format: ADME, organism-based; details: in vivo
Cavia porcellus = species on record: Cavia porcellus; test: Binding affinity to guinea pig Sodium channel site 2 at 10 uM by antagonist radioligand assay relative to control; design: scale not given: the % may be the effect or the level left
[29] = biological target: MAO-A (amine oxidase [flavin-containing] A) (Rattus norvegicus, UniProt P21396); test: Displacement of [3H]Ro 41-1049 from rat MAO-A at 10 uM after 120 mins by scintillation counting analysis relative to control; details: probe [3H]Ro 41-1049, read-out: Activity
[30] = biological target: Vasopressin V1a receptor (Homo sapiens) (UniProt P37288); test: Displacement of [3H]AVP from human recombinant V1a receptor at 10 uM after 60 mins by scintillation counting analysis relative to control
[31] = biological target: Tyrosine-protein kinase Lck (Homo sapiens) (UniProt P06239); test: Inhibition of human recombinant LCK using Ulight-Poly GAT[EAY(1:1:1)]n as substrate after 10 mins relative to control; design: scale not given: the % may be the effect or the level left

Chain of D(2) dopamine receptor (Homo sapiens) (P14416 whole entry): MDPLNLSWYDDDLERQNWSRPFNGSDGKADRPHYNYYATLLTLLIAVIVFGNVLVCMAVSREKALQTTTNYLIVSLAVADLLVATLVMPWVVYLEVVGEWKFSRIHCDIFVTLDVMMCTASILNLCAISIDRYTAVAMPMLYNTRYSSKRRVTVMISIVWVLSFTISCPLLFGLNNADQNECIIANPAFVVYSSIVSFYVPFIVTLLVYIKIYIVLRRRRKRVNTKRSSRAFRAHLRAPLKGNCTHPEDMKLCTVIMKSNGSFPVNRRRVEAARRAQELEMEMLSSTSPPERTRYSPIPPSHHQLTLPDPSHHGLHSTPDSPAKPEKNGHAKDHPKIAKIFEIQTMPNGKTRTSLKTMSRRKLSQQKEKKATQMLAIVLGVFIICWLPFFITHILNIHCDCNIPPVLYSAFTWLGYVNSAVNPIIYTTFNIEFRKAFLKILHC
Chain of Cholecystokinin receptor type A (Homo sapiens) (P32238 whole entry): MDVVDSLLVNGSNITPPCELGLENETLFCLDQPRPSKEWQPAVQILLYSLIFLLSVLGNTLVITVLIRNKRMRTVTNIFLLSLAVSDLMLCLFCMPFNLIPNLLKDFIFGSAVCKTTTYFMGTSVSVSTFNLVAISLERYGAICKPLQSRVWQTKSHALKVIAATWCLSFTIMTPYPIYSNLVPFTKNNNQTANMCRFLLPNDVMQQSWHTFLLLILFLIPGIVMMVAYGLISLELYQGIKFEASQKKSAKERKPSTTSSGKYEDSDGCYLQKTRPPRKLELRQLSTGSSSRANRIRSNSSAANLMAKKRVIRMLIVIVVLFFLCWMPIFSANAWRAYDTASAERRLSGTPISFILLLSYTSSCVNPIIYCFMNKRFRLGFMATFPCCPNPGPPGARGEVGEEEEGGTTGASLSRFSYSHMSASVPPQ
Chain of MAO-A (amine oxidase [flavin-containing] A) (P21396 whole entry): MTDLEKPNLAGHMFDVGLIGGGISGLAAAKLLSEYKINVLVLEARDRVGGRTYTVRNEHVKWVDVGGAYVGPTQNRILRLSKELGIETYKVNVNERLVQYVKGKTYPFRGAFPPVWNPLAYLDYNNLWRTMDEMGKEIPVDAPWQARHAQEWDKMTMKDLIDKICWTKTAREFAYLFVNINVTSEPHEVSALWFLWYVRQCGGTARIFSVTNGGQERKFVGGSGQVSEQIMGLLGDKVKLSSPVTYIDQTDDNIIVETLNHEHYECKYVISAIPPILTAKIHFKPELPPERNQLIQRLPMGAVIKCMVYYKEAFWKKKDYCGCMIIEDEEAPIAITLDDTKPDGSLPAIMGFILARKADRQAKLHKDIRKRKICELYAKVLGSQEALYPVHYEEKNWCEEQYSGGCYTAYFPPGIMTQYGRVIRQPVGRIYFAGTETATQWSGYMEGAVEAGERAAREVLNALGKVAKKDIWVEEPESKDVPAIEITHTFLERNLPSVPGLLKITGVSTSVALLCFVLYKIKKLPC
Chain of Alpha-1A adrenergic receptor (Homo sapiens) (P35348 whole entry): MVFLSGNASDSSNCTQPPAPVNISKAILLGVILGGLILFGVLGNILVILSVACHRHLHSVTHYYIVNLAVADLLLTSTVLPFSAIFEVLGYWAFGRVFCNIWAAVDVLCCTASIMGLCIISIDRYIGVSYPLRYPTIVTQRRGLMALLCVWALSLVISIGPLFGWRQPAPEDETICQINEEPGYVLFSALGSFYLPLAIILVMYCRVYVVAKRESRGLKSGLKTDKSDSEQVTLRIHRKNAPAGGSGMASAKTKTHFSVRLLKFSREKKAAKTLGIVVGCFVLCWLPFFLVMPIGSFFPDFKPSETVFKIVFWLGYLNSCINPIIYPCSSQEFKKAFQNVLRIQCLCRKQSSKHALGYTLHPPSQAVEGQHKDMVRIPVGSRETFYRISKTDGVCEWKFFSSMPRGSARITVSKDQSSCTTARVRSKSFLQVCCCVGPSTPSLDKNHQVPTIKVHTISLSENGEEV
Chain of 5-hydroxytryptamine receptor 1A (Homo sapiens) (P08908 whole entry): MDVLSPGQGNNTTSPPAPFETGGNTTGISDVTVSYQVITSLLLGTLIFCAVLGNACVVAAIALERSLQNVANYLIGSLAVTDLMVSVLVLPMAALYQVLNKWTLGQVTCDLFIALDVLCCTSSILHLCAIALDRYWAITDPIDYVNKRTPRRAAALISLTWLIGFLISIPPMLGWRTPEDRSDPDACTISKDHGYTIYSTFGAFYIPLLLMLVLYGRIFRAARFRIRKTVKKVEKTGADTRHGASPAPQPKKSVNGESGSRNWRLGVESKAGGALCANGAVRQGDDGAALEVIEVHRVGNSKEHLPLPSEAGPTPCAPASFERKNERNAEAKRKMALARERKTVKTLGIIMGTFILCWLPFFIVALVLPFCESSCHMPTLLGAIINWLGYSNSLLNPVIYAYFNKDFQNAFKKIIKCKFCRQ
Chain of Muscarinic acetylcholine receptor M2 (Homo sapiens) (P08172 whole entry): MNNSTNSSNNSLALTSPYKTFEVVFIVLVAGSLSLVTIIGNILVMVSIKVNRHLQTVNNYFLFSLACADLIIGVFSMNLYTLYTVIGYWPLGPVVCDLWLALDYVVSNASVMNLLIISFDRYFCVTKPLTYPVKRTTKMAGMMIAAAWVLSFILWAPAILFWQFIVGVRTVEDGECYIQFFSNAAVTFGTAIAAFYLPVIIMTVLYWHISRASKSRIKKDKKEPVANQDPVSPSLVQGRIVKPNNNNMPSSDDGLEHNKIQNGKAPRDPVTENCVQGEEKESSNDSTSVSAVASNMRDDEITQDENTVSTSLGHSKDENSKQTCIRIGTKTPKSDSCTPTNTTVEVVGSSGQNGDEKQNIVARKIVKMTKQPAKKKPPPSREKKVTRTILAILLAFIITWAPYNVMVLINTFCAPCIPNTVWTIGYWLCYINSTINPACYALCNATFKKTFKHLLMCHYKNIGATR
Chain of Inhibitor of nuclear factor kappa-B kinase subunit epsilon (Homo sapiens) (Q14164 whole entry): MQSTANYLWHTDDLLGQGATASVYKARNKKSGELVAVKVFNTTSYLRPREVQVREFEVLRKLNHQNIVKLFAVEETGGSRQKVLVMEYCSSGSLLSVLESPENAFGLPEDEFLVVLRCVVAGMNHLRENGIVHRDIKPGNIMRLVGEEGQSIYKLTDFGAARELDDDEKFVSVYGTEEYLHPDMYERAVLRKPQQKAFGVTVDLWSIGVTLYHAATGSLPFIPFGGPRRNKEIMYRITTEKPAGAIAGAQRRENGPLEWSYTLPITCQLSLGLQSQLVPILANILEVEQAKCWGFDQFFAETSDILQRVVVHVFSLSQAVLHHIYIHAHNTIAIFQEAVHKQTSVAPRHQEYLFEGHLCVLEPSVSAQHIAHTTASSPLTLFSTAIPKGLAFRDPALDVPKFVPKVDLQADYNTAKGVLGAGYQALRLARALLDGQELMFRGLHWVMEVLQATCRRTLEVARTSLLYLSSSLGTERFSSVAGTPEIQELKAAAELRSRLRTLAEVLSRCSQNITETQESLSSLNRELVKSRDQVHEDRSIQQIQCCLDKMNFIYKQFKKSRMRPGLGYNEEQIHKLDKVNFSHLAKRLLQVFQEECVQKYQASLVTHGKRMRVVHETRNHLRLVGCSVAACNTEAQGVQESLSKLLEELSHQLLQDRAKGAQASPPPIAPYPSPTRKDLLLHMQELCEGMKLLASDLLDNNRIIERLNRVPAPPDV
Chain of Kappa-type opioid receptor (Homo sapiens) (P41145 whole entry): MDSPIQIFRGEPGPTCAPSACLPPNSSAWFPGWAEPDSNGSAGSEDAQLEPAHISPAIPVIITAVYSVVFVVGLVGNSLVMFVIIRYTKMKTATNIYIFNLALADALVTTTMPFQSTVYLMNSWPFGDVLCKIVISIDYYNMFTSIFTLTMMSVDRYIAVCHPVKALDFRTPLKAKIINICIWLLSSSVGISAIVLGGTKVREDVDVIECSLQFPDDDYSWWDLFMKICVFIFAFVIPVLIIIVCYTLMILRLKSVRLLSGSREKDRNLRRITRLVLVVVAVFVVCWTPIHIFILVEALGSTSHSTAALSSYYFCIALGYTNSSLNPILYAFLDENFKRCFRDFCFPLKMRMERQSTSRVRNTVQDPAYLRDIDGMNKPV
Chain of 3',5'-cyclic-AMP phosphodiesterase 4D (Homo sapiens) (Q08499 whole entry): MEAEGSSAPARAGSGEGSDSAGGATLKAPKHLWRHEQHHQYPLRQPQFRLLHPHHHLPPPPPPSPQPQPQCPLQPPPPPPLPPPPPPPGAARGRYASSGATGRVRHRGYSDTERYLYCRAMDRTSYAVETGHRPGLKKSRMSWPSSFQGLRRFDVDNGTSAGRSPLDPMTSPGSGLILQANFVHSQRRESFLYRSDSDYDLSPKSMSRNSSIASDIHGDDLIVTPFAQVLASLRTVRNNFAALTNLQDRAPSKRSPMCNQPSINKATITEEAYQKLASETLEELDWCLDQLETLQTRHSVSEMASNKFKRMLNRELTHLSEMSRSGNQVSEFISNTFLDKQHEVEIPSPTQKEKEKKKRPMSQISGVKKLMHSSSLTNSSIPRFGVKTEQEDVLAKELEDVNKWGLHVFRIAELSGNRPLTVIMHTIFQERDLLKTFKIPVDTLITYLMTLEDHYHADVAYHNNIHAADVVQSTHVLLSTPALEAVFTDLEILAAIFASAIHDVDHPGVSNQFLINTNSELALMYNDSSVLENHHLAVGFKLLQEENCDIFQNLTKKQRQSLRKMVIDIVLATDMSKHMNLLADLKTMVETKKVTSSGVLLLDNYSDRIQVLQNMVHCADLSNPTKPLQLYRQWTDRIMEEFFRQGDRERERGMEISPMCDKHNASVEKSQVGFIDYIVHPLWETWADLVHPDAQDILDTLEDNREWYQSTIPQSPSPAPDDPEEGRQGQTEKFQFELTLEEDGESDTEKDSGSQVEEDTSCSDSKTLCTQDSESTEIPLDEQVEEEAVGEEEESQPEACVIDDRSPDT

Cc1cc(/N=N/c2ccc(S(=O)(=O)NC3CCCC3)cc2)c(N)cc1O
Activity [1]: -10.1%
Activity [2]: 17.2%
Activity [3]: 24.7%
Activity [4]: 7.4%
Activity [5]: -9.6%
Activity [6]: 39.4%
Activity [7]: 15%
Activity [8]: 38.1%
Activity [9]: -26.2%
Activity [10]: -0.1%
Activity (Mus musculus [11]): Non-Toxic
Activity [12]: -2.9%
AUC(0-t) [13]: 104 ng·h/mL
clearance [14]: 14.7 mL/min/kg
Activity [15]: 17.4%
Activity (Mus musculus [16]): Non-Toxic
Activity [17]: -2.7%
inhibition at 1 h, 10 µM (hERG (KCNH2)): 23.6%
Activity (Mus musculus [18]): Non-Toxic
Activity [19]: 36.9%
Activity (Mus musculus [20]): Non-Toxic
Activity [21]: 15%
Activity [22]: 8.9%
Activity (Mus musculus [23]): Active
Activity [24]: 4.8%
Activity [25]: 21.6%
Activity [26]: 3%
Activity (Mus musculus [27]): Active
AUC(0-t) [28]: 11400 ng·h/mL
Activity (Cavia porcellus): 27.7%
inhibition at 2 h, 10 µM [29]: 49.8%
Activity [30]: 32.4%
Activity [31]: -20.6%
